Assay results as given in publication PMC7729281 (Biochemistry, 2020).
Where “and” joins values, the source holds several entries; their conditions need not be identical. Equal entries are not always repeated.

Legend:
h15-LOX-1 [1] = biological target: T1, h15-LOX-1 (Homo sapiens, UniProt P16050); assay: Allosteric modulation of 14S-HpDHA epoxidation by h15-LOX-1; type: biochemical
T1 sequence (P16050 1-662): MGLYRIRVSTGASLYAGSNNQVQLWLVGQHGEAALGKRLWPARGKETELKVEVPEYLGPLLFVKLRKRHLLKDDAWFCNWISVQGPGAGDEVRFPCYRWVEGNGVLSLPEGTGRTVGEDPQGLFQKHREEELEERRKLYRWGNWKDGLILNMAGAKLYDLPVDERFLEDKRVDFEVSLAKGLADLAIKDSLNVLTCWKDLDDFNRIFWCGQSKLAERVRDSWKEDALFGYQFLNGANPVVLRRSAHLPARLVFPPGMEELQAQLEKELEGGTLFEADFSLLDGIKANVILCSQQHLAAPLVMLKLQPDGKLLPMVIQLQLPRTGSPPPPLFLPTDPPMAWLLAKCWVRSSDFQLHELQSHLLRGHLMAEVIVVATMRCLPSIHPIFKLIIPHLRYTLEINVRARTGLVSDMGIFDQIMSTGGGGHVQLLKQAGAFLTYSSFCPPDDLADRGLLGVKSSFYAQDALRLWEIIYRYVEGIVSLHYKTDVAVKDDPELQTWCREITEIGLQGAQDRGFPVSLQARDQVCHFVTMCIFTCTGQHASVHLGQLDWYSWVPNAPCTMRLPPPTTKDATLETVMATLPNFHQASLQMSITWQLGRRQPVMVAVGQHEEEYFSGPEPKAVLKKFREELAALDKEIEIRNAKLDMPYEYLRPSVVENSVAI
In short: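 Recombinant human h15-LOX-1 (0.125 μM, 25 mM HEPES pH 7.5, 20 min) or h12-LOX (0.3 μM, pH 8.0, 1 h) reacted at room temperature with 1 μM 14S-HpDHA while oxylipin modulator was titrated (1–100 μM), or with 14S-HpDHA varied alone (1–50 μM). Products were reduced and analysed by LC-MS. Dehydration (epoxide) versus oxygenation product percentages were calculated, N = 3.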

h12-LOX [2] = biological target: T2, h12-LOX (Homo sapiens, UniProt P18054); assay: Steady-state kinetics of h12-LOX
T2 sequence (P18054 1-663): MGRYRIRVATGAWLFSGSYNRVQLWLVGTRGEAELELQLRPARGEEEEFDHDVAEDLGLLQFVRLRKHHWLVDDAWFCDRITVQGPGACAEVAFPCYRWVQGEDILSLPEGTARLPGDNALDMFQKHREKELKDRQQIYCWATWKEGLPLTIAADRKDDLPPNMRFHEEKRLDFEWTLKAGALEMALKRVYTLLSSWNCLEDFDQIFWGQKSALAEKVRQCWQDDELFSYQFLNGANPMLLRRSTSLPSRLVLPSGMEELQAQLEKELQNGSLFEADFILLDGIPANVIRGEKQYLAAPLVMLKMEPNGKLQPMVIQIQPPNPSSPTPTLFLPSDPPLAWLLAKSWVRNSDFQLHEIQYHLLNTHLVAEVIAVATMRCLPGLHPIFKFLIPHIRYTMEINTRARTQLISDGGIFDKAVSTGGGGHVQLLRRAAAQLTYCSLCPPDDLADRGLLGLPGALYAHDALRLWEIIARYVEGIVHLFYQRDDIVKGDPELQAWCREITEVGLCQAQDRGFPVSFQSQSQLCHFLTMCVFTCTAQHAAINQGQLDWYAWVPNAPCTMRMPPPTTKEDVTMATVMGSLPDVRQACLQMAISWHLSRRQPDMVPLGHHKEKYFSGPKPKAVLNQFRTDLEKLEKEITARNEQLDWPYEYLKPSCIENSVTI

h12-LOX [3] = biological target: T2, h12-LOX; assay: Product analysis of h12-LOX reactions; type: biochemical; conditions: h12-LOX + 1 μM 14S-HpDHA, 60 min, pH 8.0, ambient O2
In short: (§1)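 h15-LOX-1 (0.125 μM, pH 7.5) or h12-LOX (0.300 μM, pH 8.0) was reacted in 25 mM HEPES at room temperature under ambient O2. Substrates were 10 μM DHA for 1 min (monitored at 234 nm) or 1 μM 14S-HpDHA for 20 min (h15-LOX-1) or 1 h (h12-LOX) (monitored at 270 nm). Reactions were quenched with acetic acid, spiked with d5-maresin-1, extracted into DCM and background-subtracted against a no-enzyme control. Split samples were run with or without trimethyl phosphite reduction. Products were identified by C18 LC-MS/MS (qTOF), N = 3.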

h15-LOX-1 [4] = biological target: T1, h15-LOX-1; assay: Product analysis of h15-LOX-1 reactions; type: biochemical
In short: as §1

[5] = h12-LOX + substrate, 25 mM HEPES pH 8.0, RT
[6] = h15-LOX-1 + 1 μM 14S-HpDHA, 20 min, pH 7.5, ambient O2

With `CC/C=C\C/C=C\C[C@@H](/C=C/C=C\C/C=C\C/C=C\CCC(=O)O)OO` [14S-HpDHA, 14S-hydroperoxy-4Z,7Z,10Z,12E,16Z,19Z-docosahexaenoic acid] the “7S,14S-EZE-diHDHA (oxygenation product)” value (h15-LOX-1 [1]; h15-LOX-1, 14S-HpDHA at high concentration (50 μM)) was 76 ± 0.5%, the “7R/S,14S-EEE-diHDHA (epoxide degradation product)” value (h15-LOX-1 [1]; h15-LOX-1, 14S-HpDHA at low concentration (1 μM)) was 71 ± 11% and the “fold difference of 13S,14S-epoxy-DHA biosynthetic flux” value (h12-LOX [2]; h12-LOX + 14S-HpDHA) was 1.0. The “13S,14S-epoxy-DHA biosynthetic flux” value (h12-LOX [2]; h12-LOX + 14S-HpDHA, B.F. = kcat/KM * % product) was 0.0018, the Km (h12-LOX [2]; [5]) was 88 ± 16 µM and the kcat (h12-LOX [2]; [5]) was 0.22 ± 0.02 s⁻¹. The reduction of kcat (h12-LOX [2]; h12-LOX, 14S-HpDHA relative to DHA) was 60 fold, the “fold difference of kcat/KM” value (h12-LOX [2]; h12-LOX, kcat/KM of enzyme with DHA set to 1 (Table 5)) was −5880 and the “product profile: 7S,14S-EZE-diHpDHA” value (h12-LOX [3]) was 12% and 12 ± 2%. For the same compound, the “product profile: 13S,14S-epoxy-DHA (detected as 7S/R,14S-EEE-diHDHA)” value (h12-LOX [3]) was 76% and 76 ± 11%, the “product profile: 14S,20-diHpDHA” value (h12-LOX [3]) was 13% and 13 ± 9% and the “product profile: 7S,14S-EZE-diHpDHA” value (h15-LOX-1 [4]; [6]) was 29% and 29 ± 6%. For the same compound, the “product profile: 13S,14S-epoxy-DHA (detected as 7S/R,14S-EEE-diHDHA)” value (h15-LOX-1 [4]; [6]) was 71% and 71 ± 6%, the “product profile: 14S,20-diHpDHA” value (h15-LOX-1 [4]; [6]) was under 1.0% and the “loss in 7S,14S-EZE-diHpDHA production at increased pH” value (h15-LOX-1 [4]; h15-LOX-1 + 14S-HpDHA, Figure S3) was 7 fold.
